Measured values taken from ChEMBL document CHEMBL3392966, “Antiproliferative activity of synthetic fatty acid amides from renewable resources” (Bioorg Med Chem, 2015).
In brackets after ≈: the same amount, converted by molar mass.

Key:
HaCaT [1] = test: Cytotoxicity against human HaCaT cells after 48 hrs by sulforhodamine B assay; assay type: cell-based
MCF7 [2] = test: Antiproliferative activity against human MCF7 cells assessed as tumor growth inhibition after 48 hrs by sulforhodamine B assay; assay type: functional; conditions: MCF7, 48 h
Procedure, shortened: (§1)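 Tumor cells grown in RPMI 1640 with 5% fetal bovine serum, with penicillin/streptomycin in experimental cultures. Exposed in 96-well plates to samples in DMSO/RPMI at 0.25, 2.5, 25 and 250 µg/mL, 37 °C, 5% CO2, 48 h. Fixed with 50% trichloroacetic acid before (T0) and after treatment, protein stained with sulforhodamine B and read at 540 nm. GI50, TGI and LC50 in µg/mL from dose-response curves by non-linear regression.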

NCI/ADR-RES [3] = test: Antiproliferative activity against human NCI/ADR-RES cells assessed as tumor growth inhibition after 48 hrs by sulforhodamine B assay; assay type: functional; procedure, shortened: as §1
786-0 [4] = test: Antiproliferative activity against human 786-0 cells after 48 hrs by sulforhodamine B assay; assay type: functional; conditions: 786-0, 48 h; procedure, shortened: as §1
U-251 [5] = test: Antiproliferative activity against human U251 cells after 48 hrs by sulforhodamine B assay; assay type: functional; conditions: U-251, 48 h; procedure, shortened: as §1
NCI-H460 [6] = test: Antiproliferative activity against human NCI-H460 cells assessed as tumor growth inhibition after 48 hrs by sulforhodamine B assay; assay type: functional; conditions: NCI-H460, 48 h; procedure, shortened: as §1
[7] = Antiproliferative activity against human OVCAR3 cells assessed as tumor growth inhibition after 48 hrs by sulforhodamine B assay; assay type: functional; conditions: OVCAR-3, 48 h; procedure, shortened: as §1
[8] = Antiproliferative activity against human PC3 cells after 48 hrs by sulforhodamine B assay; assay type: functional; conditions: PC-3, 48 h; procedure, shortened: as §1
NCI/ADR-RES [9] = test: Antiproliferative activity against human NCI/ADR-RES cells after 48 hrs by sulforhodamine B assay; assay type: functional; procedure, shortened: as §1
MCF7 [10] = test: Antiproliferative activity against human MCF7 cells after 48 hrs by sulforhodamine B assay; assay type: functional; conditions: MCF7, 48 h; procedure, shortened: as §1
[11] = Antiproliferative activity against human PC3 cells assessed as tumor growth inhibition after 48 hrs by sulforhodamine B assay; assay type: functional; conditions: PC-3, 48 h; procedure, shortened: as §1
[12] = Antiproliferative activity against human OVCAR3 cells after 48 hrs by sulforhodamine B assay; assay type: functional; conditions: OVCAR-3, 48 h; procedure, shortened: as §1
786-0 [13] = test: Antiproliferative activity against human 786-0 cells assessed as tumor growth inhibition after 48 hrs by sulforhodamine B assay; assay type: functional; conditions: 786-0, 48 h; procedure, shortened: as §1
NCI-H460 [14] = test: Antiproliferative activity against human NCI-H460 cells after 48 hrs by sulforhodamine B assay; assay type: functional; conditions: NCI-H460, 48 h; procedure, shortened: as §1
U-251 [15] = test: Antiproliferative activity against human U251 cells assessed as tumor growth inhibition after 48 hrs by sulforhodamine B assay; assay type: functional; conditions: U-251, 48 h; procedure, shortened: as §1
HaCaT [16] = test: Cytotoxicity against human HaCaT cells assessed as tumor growth inhibition after 48 hrs by sulforhodamine B assay; assay type: cell-based
Procedure, shortened: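 Non-tumor lines (human HaCaT keratinocytes; Vero) in RPMI 1640 with 5% FBS, with penicillin/streptomycin added to experimental cultures. 48 h exposure at 0.25–250 µg/mL (DMSO/RPMI), 37 °C, 5% CO2. TCA fixation at time zero and at end, sulforhodamine B protein stain, absorbance 540 nm. TGI (total growth inhibition) from non-linear regression of the dose-response curve.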

Row | Compound | LC50 (HaCaT [1]) | TGI (MCF7 [2]) | TGI (NCI/ADR-RES [3]) | GI50 (786-0 [4]) | GI50 (U-251 [5]) | TGI (NCI-H460 [6]) | TGI [7] | GI50 [8] | GI50 (NCI/ADR-RES [9]) | GI50 (MCF7 [10]) | TGI [11] | GI50 [12] | TGI (786-0 [13]) | GI50 (NCI-H460 [14]) | TGI (U-251 [15]) | TGI (HaCaT [16])
1 | CCCCCCCCCCCCCCCC(=O)N1CCOCC1 | 28.9 µg/mL (≈ 88.8 µM) | 54.7 µg/mL (≈ 168 µM) | 70.3 µg/mL (≈ 216 µM) | 33.1 µg/mL (≈ 102 µM) | 25 µg/mL (≈ 76.8 µM) | 91 µg/mL (≈ 280 µM) | 72.7 µg/mL (≈ 223 µM) | 22.2 µg/mL (≈ 68.2 µM) | 6.2 µg/mL (≈ 19 µM) | 15.4 µg/mL (≈ 47.3 µM) | 36.7 µg/mL (≈ 113 µM) | 33.1 µg/mL (≈ 102 µM) | 69.9 µg/mL (≈ 215 µM) | 34.1 µg/mL (≈ 105 µM) | 55.9 µg/mL (≈ 172 µM) | 73.7 µg/mL (≈ 226 µM)
2 | CCCCCC[C@@H](O)C/C=C\CCCCCCCC(=O)NCc1ccccc1 | 30.8 µg/mL (≈ 79.5 µM) | 104 µg/mL (≈ 270 µM) | 46.6 µg/mL (≈ 120 µM) | 32.3 µg/mL (≈ 83.3 µM) | 8.6 µg/mL (≈ 22.2 µM) | 179 µg/mL (≈ 461 µM) | 86 µg/mL (≈ 222 µM) | 123 µg/mL (≈ 316 µM) | 8.6 µg/mL (≈ 22.2 µM) | 37.8 µg/mL (≈ 97.5 µM) | 123 µg/mL (≈ 316 µM) | 31.6 µg/mL (≈ 81.5 µM) | 71.5 µg/mL (≈ 184 µM) | 32.3 µg/mL (≈ 83.3 µM) | 47.5 µg/mL (≈ 123 µM) | 66.5 µg/mL (≈ 172 µM)
3 | CCCCCCCC/C=C\CCCCCCCC(=O)N1CCOCC1 | 5.3 µg/mL (≈ 15.1 µM) | 13.1 µg/mL (≈ 37.3 µM) | 10.6 µg/mL (≈ 30.2 µM) | 4.5 µg/mL (≈ 12.8 µM) | 2.8 µg/mL (≈ 7.96 µM) | 34.7 µg/mL (≈ 98.7 µM) | 13.9 µg/mL (≈ 39.5 µM) | 5.2 µg/mL (≈ 14.8 µM) | 3.3 µg/mL (≈ 9.39 µM) | 4.9 µg/mL (≈ 13.9 µM) | 14.8 µg/mL (≈ 42.1 µM) | 4.9 µg/mL (≈ 13.9 µM) | 11.2 µg/mL (≈ 31.9 µM) | 7.9 µg/mL (≈ 22.5 µM) | 6.6 µg/mL (≈ 18.8 µM) | 23.2 µg/mL (≈ 66 µM)
4 | CCCCCCCC/C=C\CCCCCCCC(=O)NCCO [OLEOYLETHANOLAMIDE] | 14.4 µg/mL (≈ 44.2 µM) | 66.7 µg/mL (≈ 205 µM) | 39.5 µg/mL (≈ 121 µM) | 35.4 µg/mL (≈ 109 µM) | 27.3 µg/mL (≈ 83.9 µM) | 81 µg/mL (≈ 249 µM) | 71.7 µg/mL (≈ 220 µM) | 16.9 µg/mL (≈ 51.9 µM) | 9.1 µg/mL (≈ 28 µM) | 25.9 µg/mL (≈ 79.6 µM) | 44.2 µg/mL (≈ 136 µM) | 35.4 µg/mL (≈ 109 µM) | 64.6 µg/mL (≈ 198 µM) | 36.5 µg/mL (≈ 112 µM) | 51.3 µg/mL (≈ 158 µM) | 53.5 µg/mL (≈ 164 µM)
5 | CCCCCCCCCCCCCCCC(=O)N1CCCC1 | 4.8 µg/mL (≈ 15.5 µM) | 13.2 µg/mL (≈ 42.6 µM) | 30 µg/mL (≈ 96.9 µM) | 5.5 µg/mL (≈ 17.8 µM) | 4.6 µg/mL (≈ 14.9 µM) | 33.5 µg/mL (≈ 108 µM) | 22.9 µg/mL (≈ 74 µM) | 4.7 µg/mL (≈ 15.2 µM) | 4.6 µg/mL (≈ 14.9 µM) | 4.6 µg/mL (≈ 14.9 µM) | 12.2 µg/mL (≈ 39.4 µM) | 6.3 µg/mL (≈ 20.4 µM) | 16.1 µg/mL (≈ 52 µM) | 5.9 µg/mL (≈ 19.1 µM) | 11.4 µg/mL (≈ 36.8 µM) | 12.9 µg/mL (≈ 41.7 µM)
